{
  "source": "ChEMBL document CHEMBL4376838",
  "about": "“Discovery of Novel Celastrol Derivatives as Hsp90-Cdc37 Interaction Disruptors with Antitumor Activity” (J Med Chem, 2019)",
  "key": {"[1]": {"target": "T1, Hsp90 co-chaperone Cdc37 (Homo sapiens) (UniProt Q16543)", "T1 sequence (whole entry)": "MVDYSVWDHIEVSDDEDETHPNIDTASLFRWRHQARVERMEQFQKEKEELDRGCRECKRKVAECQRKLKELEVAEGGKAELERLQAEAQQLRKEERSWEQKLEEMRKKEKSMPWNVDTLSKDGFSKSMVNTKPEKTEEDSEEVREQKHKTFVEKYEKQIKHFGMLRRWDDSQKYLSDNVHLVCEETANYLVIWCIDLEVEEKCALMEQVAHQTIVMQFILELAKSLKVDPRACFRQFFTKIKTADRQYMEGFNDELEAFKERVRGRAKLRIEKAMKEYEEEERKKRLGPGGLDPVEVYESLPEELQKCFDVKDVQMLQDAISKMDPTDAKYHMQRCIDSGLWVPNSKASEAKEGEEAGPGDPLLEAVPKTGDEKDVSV", "assay": "Binding affinity to full length CDC37 (unknown origin) assessed as reduction in absorption at 440 nm reaching equilibrium within 15 mins at 100 uM by UV absorption analysis", "details": "in the assay text read “within 5 mins” for “within 15 mins”", "outline": "(§1)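 Compound (100 μM) mixed with GSH (100 μM), Cdc37 (1.5 μM) or Hsp90 (1.5 μM) in PBS containing 1% DMSO, incubated at 37 °C for 0, 5, 15 and 30 min. UV spectra scanned 200-500 nm, with absorbance at 440 nm compared against the 0 min value (A/A0). Mean ± SD, n = 3.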"}, "A549 [2]": {"test_system": "A549", "assay": "Induction of apoptosis in human A549 cells assessed as viable cells at 0.6 uM incubated for 48 hrs by Annexin V-FITC and PI staining based flow cytometric analysis (reference value: 95.5%)", "type": "functional", "details": "A549, 48 h, read-out: Activity"}, "A549 [3]": {"test_system": "A549", "assay": "Induction of cell cycle arrest in human A549 cells assessed as accumulation at S phase at 0.2 uM incubated for 24 hrs by PI staining based flow cytometric analysis (reference value: 27.59%)", "type": "functional", "outline": "(§2)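 A549 cells (4×10^5 per 6 cm dish) were grown 24 h, then exposed to compound (0.2, 0.4, 0.8 μM) or DMSO for 24 h. Cells fixed in 75% ethanol at −20 °C for at least 12 h, treated with RNase A at 37 °C for 30 min, then stained with PI for 15 min in the dark. Analysed by flow cytometry, mean ± SD, n = 3.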"}, "[4]": {"assay": "Binding affinity to GSH in PBS at 100 uM assessed as reduction in absorption at 440 nm incubated up to 30 mins by UV absorption analysis", "outline": "as §1"}, "A549 [5]": {"test_system": "A549", "assay": "Induction of apoptosis in human A549 cells assessed as early apoptotic cells at 1.2 uM incubated for 48 hrs by Annexin V-FITC and PI staining based flow cytometric analysis (reference value: 0.5%)", "type": "functional", "outline": "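A549 cells (4×10^5 per 6 cm dish) cultured 24 h, then treated 48 h with compound or DMSO. Cells gently harvested, washed twice in cold PBS, resuspended in binding buffer with Annexin V and PI, stained 15 min at room temperature in the dark, analysed by flow cytometry. Mean ± SD, n = 3.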"}, "A549 [6]": {"test_system": "A549", "assay": "Induction of morphological apoptosis in human A549 cells assessed as decrease in cell density incubated for 48 hrs by Hoechst 33342 and PI staining based fluorescence microscopic method", "type": "functional", "outline": "(§3)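 A549 cells (4×10^5 per 6 cm dish) were grown 24 h, then exposed to compound at the indicated concentrations or DMSO for 48 h. After PBS washes, cells were stained with Hoechst 33342 (10 µg/ml) plus PI for 5 min at room temperature in the dark and imaged by fluorescence microscopy for nuclear morphology.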"}, "A549 [7]": {"test_system": "A549", "assay": "Induction of morphological apoptosis in human A549 cells assessed as increase in cells with nuclear fragmentation at 0.3 to 1.2 uM incubated for 48 hrs by Hoechst 33342 and PI staining based fluorescence microscopic method", "type": "functional, cell-based", "outline": "as §3"}, "MCF7": {"test_system": "MCF7", "assay": "Antiproliferative activity against human MCF7 cells assessed as inhibition of cell growth incubated for 48 hrs by MTT assay", "type": "functional, cell-based", "details": "MCF7, 48 h", "outline": "(§4)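 MTT read-out. Cells seeded at 5.0 × 10⁴ cells/ml and cultured 24 h, then exposed to the drug over a range of concentrations for 48 h, with matching DMSO as control. MTT (5 mg/ml) added for 4 h, supernatant removed, formazan dissolved in DMSO, OD read at 570 nm. Run in triplicate, mean ± SD (n = 3).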"}, "A549 [8]": {"test_system": "A549", "assay": "Induction of apoptosis in human A549 cells assessed as late apoptotic cells at 0.6 uM incubated for 48 hrs by Annexin V-FITC and PI staining based flow cytometric analysis (reference value: 3.0%)", "type": "functional"}, "A549 [9]": {"test_system": "A549", "assay": "Induction of apoptosis in human A549 cells assessed as increase in late apoptotic cells incubated for 48 hrs by Annexin V-FITC and PI staining based flow cytometric analysis", "type": "functional, cell-based"}, "[10]": {"target": "T1, Hsp90 co-chaperone Cdc37 (Homo sapiens)", "assay": "Binding affinity to Cdc37 in human A549 cells assessed as inhibition of HSP90-Cdc37 interaction by measuring decrease in Bcl2 protein level at 1.25 to 5 uM incubated for 12 hrs by Western blot analysis", "type": "cell-based", "outline": "(§5)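 A549 cells (5×10^5 per 6 cm dish) were allowed to settle 12 h, then treated with DMSO or compound at the indicated concentrations for 12 h. Lysates were adjusted to 3 mg/ml protein by BCA and resolved on 10% SDS-PAGE, then Western blotted. β-actin or Hsp90 served as the loading control. Three separate experiments, mean ± SD.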"}, "[11]": {"target": "T1, Hsp90 co-chaperone Cdc37 (Homo sapiens)", "assay": "Binding affinity to Cdc37 in human A549 cells assessed as inhibition of HSP90-Cdc37 interaction by measuring increase in cleaved caspase-3 protein level at 1.25 to 5 uM incubated for 12 hrs by Western blot analysis", "type": "cell-based", "outline": "as §5"}, "A549 [12]": {"test_system": "A549", "assay": "Induction of mitochondrial membrane potential loss in human A549 cells assessed as cells with depolarized mitochondria by measuring increase in J-monomer green fluorescence intensity at 0.2 uM incubated for 24 hrs by JC1 staining based fluorescence microscopic method (reference value: 1.5%)", "type": "functional"}, "A549 [13]": {"test_system": "A549", "assay": "Induction of mitochondrial membrane potential loss in human A549 cells assessed as cells with depolarized mitochondria by measuring increase in J-monomer green fluorescence intensity at 0.8 uM incubated for 24 hrs by JC1 staining based fluorescence microscopic method (reference value: 1.5%)", "type": "functional"}, "A549 [14]": {"test_system": "A549", "assay": "Induction of cell cycle arrest in human A549 cells assessed as accumulation at G1 phase at 0.8 uM incubated for 24 hrs by PI staining based flow cytometric analysis (reference value: 60.14%)", "type": "functional", "outline": "as §2"}, "A549 [15]": {"test_system": "A549", "assay": "Induction of cell cycle arrest in human A549 cells assessed as accumulation at G1 phase at 0.2 uM incubated for 24 hrs by PI staining based flow cytometric analysis (reference value: 60.14%)", "type": "functional", "outline": "as §2"}, "HepG2": {"test_system": "HepG2", "assay": "Antiproliferative activity against human HepG2 cells assessed as inhibition of cell growth incubated for 48 hrs by MTT assay", "type": "functional, cell-based", "details": "HepG2, 48 h", "outline": "as §4"}, "A549 [16]": {"test_system": "A549", "assay": "Induction of mitochondrial membrane potential loss in human A549 cells assessed as cells with depolarized mitochondria by measuring increase in J-monomer green fluorescence intensity at 0.4 uM incubated for 24 hrs by JC1 staining based fluorescence microscopic method (reference value: 1.5%)", "type": "functional"}, "A549 [17]": {"test_system": "A549", "assay": "Induction of apoptosis in human A549 cells assessed as necrotic cells at 0.6 uM incubated for 48 hrs by Annexin V-FITC and PI staining based flow cytometric analysis (reference value: 1.0%)", "type": "functional"}},
  "note": "Calls of active or inactive are those of the source. The rule behind the calls is not given here.",
  "data": [
    {"smiles": "CC1=C(O)C(=O)C=C2C1=CC=C1[C@@]2(C)CC[C@@]2(C)[C@@H]3C[C@](C)(C(=O)OCCCOC(=O)/C=C(\\C#N)c4ccc(F)cc4)CC[C@]3(C)CC[C@]12C", "values": [
      {"measurement": "Activity", "setting": "[1]", "value": "Active"},
      {"measurement": "viability at 0.6 µM", "setting": "A549 [2]", "value": 71.2, "unit": "%"},
      {"measurement": "Activity", "setting": "A549 [3]", "value": 26.39, "unit": "%"},
      {"measurement": "Activity", "setting": "[4]", "value": "Active"},
      {"measurement": "Activity", "setting": "A549 [5]", "value": 7.4, "unit": "%"},
      {"measurement": "Activity", "setting": "A549 [6]", "value": "Dose-dependent effect"},
      {"measurement": "Activity", "setting": "A549 [7]", "value": "Active"},
      {"measurement": "IC50", "setting": "MCF7", "value": 640, "unit": "nM"},
      {"measurement": "Activity", "setting": "A549 [8]", "value": 16.9, "unit": "%"},
      {"measurement": "Activity", "setting": "A549 [9]", "value": "Dose-dependent effect"},
      {"measurement": "inhibition", "setting": "[10]", "value": "Active"},
      {"measurement": "inhibition", "setting": "[11]", "value": "Active"},
      {"measurement": "Activity", "setting": "A549 [12]", "value": 15.7, "unit": "%"},
      {"measurement": "Activity", "setting": "A549 [13]", "value": 26.2, "unit": "%"},
      {"measurement": "Activity", "setting": "A549 [14]", "value": 70.49, "unit": "%"},
      {"measurement": "Activity", "setting": "A549 [15]", "value": 64.36, "unit": "%"},
      {"measurement": "IC50", "setting": "HepG2", "value": 940, "unit": "nM"},
      {"measurement": "Activity", "setting": "A549 [16]", "value": 18.7, "unit": "%"},
      {"measurement": "Activity", "setting": "A549 [17]", "value": 6, "unit": "%"}
    ]}
  ]
}
